The experiment relates to HEK293T RORa/G6PC promoter luciferase, 20 h. The experiment can be described thus: RORa-driven G6PC promoter inhibitors, potency, late-stage follow-up, counter-screen for RORA inverse agonist project, cell-based, luminescence, dose response (AID 463172). In outline:
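Assay system – HEK293T cells transfected with full-length RORa, SRC-2 coactivator, G6PC promoter-luciferase · Timing – 20 h compound exposure after 24 h bulk transfection · Detection – luciferase luminescence · Benchmarks – DMSO vehicle-treated cells as normalization reference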
A general note: The purpose of a counterscreen is to sort out artefacts and off-target activity.

As to `O=S(=O)(Nc1ccc(C(O)(C(F)(F)F)C(F)(F)F)cc1)c1cccs1`, the IC50 was 1400 nM.

A word on the IC50: it is the concentration at which inhibition is half-maximal.

Values taken from PubChem BioAssay AID463172 (The Scripps Research Institute Molecular Screening Center, 2010).
